Published values gathered from unrelated publications.
Each line is one published result; the experiments were not run side by side.
Target: Protein kinase C epsilon type (PRKCE, Homo sapiens, UniProt Q02156)
One construct used (Q02156 1-737): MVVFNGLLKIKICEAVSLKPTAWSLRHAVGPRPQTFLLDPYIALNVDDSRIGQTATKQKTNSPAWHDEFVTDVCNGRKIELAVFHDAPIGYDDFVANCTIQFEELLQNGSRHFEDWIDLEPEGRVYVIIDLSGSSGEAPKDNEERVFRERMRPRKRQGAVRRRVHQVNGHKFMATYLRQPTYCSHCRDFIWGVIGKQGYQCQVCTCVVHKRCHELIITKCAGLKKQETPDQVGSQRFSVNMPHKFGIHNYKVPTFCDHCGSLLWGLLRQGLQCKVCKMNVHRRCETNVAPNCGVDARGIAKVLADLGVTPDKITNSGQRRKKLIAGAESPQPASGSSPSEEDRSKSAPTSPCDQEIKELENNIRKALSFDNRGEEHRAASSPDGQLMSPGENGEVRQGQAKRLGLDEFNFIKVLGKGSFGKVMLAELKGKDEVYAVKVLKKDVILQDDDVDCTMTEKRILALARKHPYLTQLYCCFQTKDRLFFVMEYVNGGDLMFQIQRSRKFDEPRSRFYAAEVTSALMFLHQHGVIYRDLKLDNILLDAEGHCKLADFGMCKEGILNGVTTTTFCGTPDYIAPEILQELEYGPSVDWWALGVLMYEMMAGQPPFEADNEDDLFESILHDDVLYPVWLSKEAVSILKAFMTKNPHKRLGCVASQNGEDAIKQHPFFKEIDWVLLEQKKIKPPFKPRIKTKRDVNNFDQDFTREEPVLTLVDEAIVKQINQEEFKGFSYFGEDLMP

SMILES	effect on	method	tested at	remaining binding
CCC(=N\O)/C(C)=C/c1ccc(F)cc1	cell-free assay	competition with immobilised ligand	1 µM	76%
COc1ncc2cc3ccccc3nc2c1C#N	cell-free assay	competition with immobilised ligand	5 µM	89%
FC(F)(F)Oc1cccc(-c2cnc3ccc(-c4ccncc4)nn23)c1	cell-free assay	competition with immobilised ligand	5 µM	62%
O=C(c1ccc(Nc2ncc(Cl)c(-c3cc4ccccc4s3)n2)cc1)N1CCC(N2CCCC2)CC1	binding	competition with immobilised ligand	1 µM	50%
C[C@@H]1CCN(c2nccc(-c3cnn4ncccc34)n2)C1	binding	–	1 µM	100%
C[C@@H]1CN(c2ccc3ncc(-c4ccc5[nH]nc(C6CC6)c5c4)n3n2)C[C@H](C)O1	binding	competition with immobilised ligand	50 nM	86%
c1cnn2ncc(-c3ccnc(N4CCC45COC5)n3)c2c1	binding	–	1 µM	100%
O=C(c1ccc(Nc2ncc(Cl)c(-c3ccc(Cl)s3)n2)cc1)N1CCC(N2CCCC2)CC1	binding	competition with immobilised ligand	1 µM	45%
COc1ccnn2ncc(-c3ccnc(N(C)C)n3)c12	binding	–	1 µM	100%
Cc1cnc(Nc2ccc(C(=O)N3CCC(N4CCCC4)CC3)cc2)nc1-c1cc2ccccc2s1	binding	competition with immobilised ligand	1 µM	26%
COc1cnc(Nc2cccc(S(N)(=O)=O)c2)nc1N1CCN(c2ccccc2)CC1	binding	competition with immobilised ligand	1 µM	100%
CN(c1ccnc(CNc2nc(Nc3ccc4c(c3)CC(=O)N4)ncc2C(F)(F)F)n1)S(C)(=O)=O	cell-free assay	competition with immobilised ligand	1 µM	50%
CCN1CCN(Cc2ccc(C(=O)Nc3ccc(C)c(Oc4ccc5c(c4)CC(=O)N5)c3)cc2C(F)(F)F)CC1	binding	competition with immobilised ligand	1 µM	100%
CS(=O)(=O)N1CCCC(NC(=O)[C@H](CCC2CCCCC2)NC(=O)c2ccc(CNc3ncnc4c3nnn4-c3ccccc3)cc2)C1 (stereo partly shown)	cell-free assay	competition with immobilised ligand	0.1 µM	63%
CC1CCCN1c1nccc(-c2cnn3ncccc23)n1 (stereo not shown)	binding	–	1 µM	100%
CCS(=O)(=O)c1cc2cc(C[C@](O)(CC(C)(C)c3ccc(F)cc3C(N)=O)C(F)(F)F)[nH]c2cn1	cell-free assay	competition with immobilised ligand	1 µM	96%
C[C@@H](c1ccc(-n2cnc3c(N)ncnc32)cc1)N1CCc2nn(C)c(Cc3ccccc3)c2C1=O	binding	competition with immobilised ligand	0.1 µM	74%
COc1cc(-c2cn(C3CCc4ccccc4N(CC(F)(F)F)C3=O)nn2)ccc1-n1ccc(C)n1 (stereo not shown)	cell-free assay	competition with immobilised ligand	1 µM	100%
O=C(Nc1c[nH]nc1C(=O)NC1CCNCC1)c1cc(F)cc(F)c1	binding	competition with immobilised ligand	1 µM	70%
CN(c1nccc(-c2cnn3ncccc23)n1)C1CC1	binding	–	1 µM	83%
CSc1cccnc1N1CCN(Cc2nc3ccccc3[nH]2)CC1	cell-free assay	competition with immobilised ligand	1 µM	77%
N[C@@H]1CCN(c2nccc(-c3cnn4ncccc34)n2)C1	binding	–	1 µM	97%
Cc1c[nH]c2nccc(Oc3c(F)cc(Nc4cc(Cl)nc(N)n4)cc3F)c12	cell-free assay	competition with immobilised ligand	0.1 µM	96%
CN(C)c1ncc(F)c(-c2cnn3ncccc23)n1	binding	–	1 µM	95%
CN(C(=O)c1ccccc1)c1cc(N(C)c2ccc3c(c2)CCc2ccc(C(=O)NCCN4CCOCC4)cc2C3=O)ccc1F	cell-free assay	competition with immobilised ligand	1 µM	87%
